The source of these data is ChEMBL document CHEMBL1126984, “o-phenylphenols: potent and orally active leukotriene B4 receptor antagonists” (J Med Chem, 1993).

One may read the ED50 as the dose at which the effect has come halfway, by size or by number of responders. Read a high ED50 as weaker potency. In general, pKB refers to the KB on a negative log10 scale, so that one unit is a factor of ten. The low end stands for a large KB, the high end for a small KB. Broadly, the Ki is the equilibrium dissociation constant of an inhibitor or competing ligand from its target. In general, IC50 refers to the midpoint of a concentration-inhibition curve.

SMILES strings stand for the structures.

In experiment [1] the test system is Cavia porcellus. Description: In vivo antagonistic activity against LTB4 induced airway obstruction in guinea pig following intravenous administration. The format is functional. The method, boiled down:
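Guinea pigs dosed intravenously 5 min before a 3.0 µg/kg iv LTB4 challenge. Animals killed 1 min after challenge. Excised lung gas volume (ELGV) measured as the index of airway obstruction severity. Means ± SEM, 3-14 guinea pigs per group; ED50 in mg/kg.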

Experiment [2] concerns Cavia porcellus. The experiment in a line: In vivo antagonistic activity against LTB4 induced airway obstruction in guinea pig following oral administration. Type of experiment: functional. A digest of the protocol:
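Guinea pigs dosed orally 2 h before a 3.0 µg/kg iv LTB4 challenge. Animals killed 1 min after challenge. Excised lung gas volume (ELGV) measured as the index of airway obstruction severity. Means ± SEM, 3-14 guinea pigs per group.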

Experiment [3] is filed under the species Cavia porcellus. Description: Inhibition of LTB4-induced contraction of guinea pig lung parenchyma strips. Type of experiment: functional.
Experiment [4] concerns the target Leukotriene B4 receptor (Cavia porcellus). Description: Inhibition of [3H]LTB4 receptor binding in guinea pig lung membrane.
Experiment [5] deals with T1, Leukotriene B4 receptor (Homo sapiens, UniProt Q9NPC1+Q15722). The experiment in a line: Inhibition of [3H]LTB4 receptor binding in human neutrophils. Type of experiment: protein assay.
Experiment [6] addresses T1, Leukotriene B4 receptor. The experiment in a line: Inhibition of LTB4-induced human neutrophil CD11b/CD18 integrin up-regulation. The format is functional.

Turning to `CCc1cc(-c2ccccc2)c(O)cc1OCCCCCC(C)(C)c1nn[n-]n1.[Na+]`, the ED50 is 0.05 mg/kg in the experiment on Cavia porcellus [1] and 0.7 mg/kg with Cavia porcellus [2]. Further, the pKB in the experiment filed under Cavia porcellus [3] is recorded as 8.3.
For `CCc1cc(-c2ccc(F)cc2)c(O)cc1OCCCCCC(C)(C)c1nn[n-]n1.[Na+]`, in that order: 0.03 mg/kg, 0.56 mg/kg and 8.3.
The compound `CCc1cc(-c2cccc(C(F)(F)F)c2)c(O)cc1OCCCCCC(C)(C)c1nn[n-]n1.[Na+]` had a Ki in experiment [4] of 0.0769 µM. Moreover, at Leukotriene B4 receptor [5], the IC50 was 0.0332 µM.
In experiment [4], `CCc1cc(-c2ccccn2)c(O)cc1OCCCCCC(C)(C)c1nn[n-]n1.[Na+]` came in with a Ki of 0.196 µM. Moreover, the IC50 on Leukotriene B4 receptor [5] amounted to 0.453 µM.
On to `CCc1cc(-c2ccc(N(C)C)cc2)c(O)cc1OCCCCCC(C)(C)c1nn[n-]n1.[Na+]`, for which, in experiment [4], the Ki amounted to 0.0859 µM. At Leukotriene B4 receptor [5], this compound came in with an IC50 of 0.0158 µM.
Consider `CCc1cc(C(C)=O)c(O)cc1OCCCCCC(C)(C)c1nn[n-]n1.[Na+]`, for which the pKB in the experiment filed under Cavia porcellus [3] was found to be 6.7.
On the same count and under the same terms, as for `CCOc1cc(CC)c(OCCCCCC(C)(C)c2nn[n-]n2)cc1O.[Na+]`, the figure is 6.6.
In the case of `CCCc1cc(CC)c(OCCCCCC(C)(C)c2nn[n-]n2)cc1O.[Na+]`, the Ki in experiment [4] stood at 0.0142 µM. The IC50 at Leukotriene B4 receptor [5] came to 0.0093 µM; against Leukotriene B4 receptor [6], 0.161 µM. This compound also registered a pKB in the experiment listed under Cavia porcellus [3] of 7.6.
